# Experimental data: ChEMBL document CHEMBL4425129, “Exploring Basic Tail Modifications of Coumarin-Based Dual Acetylcholinesterase-Monoamine Oxidase B Inhibitors: Identification of Water-Soluble, Brain-Permeant Neuroprotective Multitarget Agents” (J Med Chem, 2016)
# pIC50: −log10 of the molar value. The source made the active and inactive calls. No cut-off for these calls is given here.
# Tests used:
# [1] = biological target: T1, Amine oxidase [flavin-containing] B (Homo sapiens, UniProt P27338); experiment: Inhibition of human recombinant MAOB expressed in microsomes of baculovirus-infected insect cell using kynuramine as substrate preincubated for 20 mins followed by protein addition measured after 30 mins by fluorescence assay
# T1 sequence (P27338 whole entry): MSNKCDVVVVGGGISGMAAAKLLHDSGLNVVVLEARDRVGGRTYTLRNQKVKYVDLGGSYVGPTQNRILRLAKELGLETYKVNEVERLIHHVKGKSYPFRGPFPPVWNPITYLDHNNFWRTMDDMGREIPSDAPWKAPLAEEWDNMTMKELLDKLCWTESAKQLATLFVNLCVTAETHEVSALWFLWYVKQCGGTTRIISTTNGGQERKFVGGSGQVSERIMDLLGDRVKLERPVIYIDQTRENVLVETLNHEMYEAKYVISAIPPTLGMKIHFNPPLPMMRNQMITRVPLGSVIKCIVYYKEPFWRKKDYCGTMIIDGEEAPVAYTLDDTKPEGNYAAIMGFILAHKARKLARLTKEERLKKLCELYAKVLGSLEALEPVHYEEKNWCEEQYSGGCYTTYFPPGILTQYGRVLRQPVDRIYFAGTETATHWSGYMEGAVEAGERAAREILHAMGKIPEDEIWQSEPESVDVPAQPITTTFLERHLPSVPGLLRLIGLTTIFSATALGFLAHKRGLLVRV
# [2] = biological target: Cholinesterase (Equus caballus) (UniProt P81908); experiment: Inhibition of equine serum BChE at 10 uM using butyrylthiocholine iodide as substrate preincubated for 20 mins followed by substrate addition measured for 5 mins by spectrophotometric Ellman's method relative to control
# Summary of the method: (§1)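 BChE from equine serum (13 U/mg), Ellman spectrophotometric method run in 96-well format. Seven inhibitor concentrations, 10^-4 to 10^-10 M, each in triplicate. IC50 from non-linear regression of response against log(concentration). […] Mean of three independent experiments.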
# [3] = biological target: T2, Amine oxidase [flavin-containing] A (Homo sapiens, UniProt P21397); experiment: Inhibition of human recombinant MAOA expressed in microsomes of baculovirus-infected insect cell using kynuramine as substrate preincubated for 20 mins followed by protein addition measured after 30 mins by fluorescence assay
# T2 sequence (P21397 whole entry): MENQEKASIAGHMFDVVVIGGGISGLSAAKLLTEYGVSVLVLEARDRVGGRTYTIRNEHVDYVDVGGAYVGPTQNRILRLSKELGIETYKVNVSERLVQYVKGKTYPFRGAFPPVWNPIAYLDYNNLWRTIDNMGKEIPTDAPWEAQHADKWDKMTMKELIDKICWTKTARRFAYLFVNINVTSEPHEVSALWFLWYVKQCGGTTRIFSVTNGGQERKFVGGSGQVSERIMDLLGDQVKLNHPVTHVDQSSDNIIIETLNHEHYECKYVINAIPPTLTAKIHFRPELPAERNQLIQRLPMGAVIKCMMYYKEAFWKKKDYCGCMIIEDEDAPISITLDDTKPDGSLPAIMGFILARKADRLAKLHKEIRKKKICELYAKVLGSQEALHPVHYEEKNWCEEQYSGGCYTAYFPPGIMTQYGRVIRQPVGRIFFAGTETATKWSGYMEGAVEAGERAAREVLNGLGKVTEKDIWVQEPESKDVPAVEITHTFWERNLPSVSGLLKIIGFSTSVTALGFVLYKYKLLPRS
# Summary of the method: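 Recombinant human MAO A (baculovirus-infected insect cell microsomes) with kynuramine substrate; inhibitor preincubated 20 min at 37 °C, enzyme then added and incubated 30 min more. Fluorescence at ex/em 320/400 nm. Triplicates, three independent experiments.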
# Acetylcholinesterase = Acetylcholinesterase (Electrophorus electricus, UniProt O42275); experiment: Inhibition of electric eel AChE using acetylthiocholine iodide as substrate preincubated for 20 mins followed by substrate addition measured for 5 mins by spectrophotometric Ellman's method
# Cholinesterase = Cholinesterase (Equus caballus, UniProt P81908); experiment: Inhibition of equine serum BChE using butyrylthiocholine iodide as substrate preincubated for 20 mins followed by substrate addition measured for 5 mins by spectrophotometric Ellman's method; summary of the method: as §1
# SH-SY5Y [4] = experiment: Neuroprotective activity against rotenone-induced oxidative injury in human SH-SY5Y cells assessed as increase in cell viability at 1 uM after 24 hrs by MTT assay; assay type: functional, cell-based
# Summary of the method: (§2)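 SH-SY5Y cells incubated 24 h with compound at 1 or 10 µM together with H2O2 300 µM, oligomycin-A 10 µM or rotenone 20 µM. Viability by MTT, as % of cells given neither insult nor compound. Triplicates, three repeats; mean ± SD; two-way ANOVA with Bonferroni post hoc test.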
# SH-SY5Y [5] = experiment: Neuroprotective activity against H2O2-induced oxidative injury in human SH-SY5Y cells assessed as increase in cell viability at 1 to 10 uM after 24 hrs by MTT assay; assay type: functional, cell-based; summary of the method: as §2
# SH-SY5Y [6] = experiment: Cytotoxicity against human SH-SY5Y cells assessed as inhibition of cell growth after 24 hrs by MTT assay; assay type: cell-based
# Summary of the method: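 SH-SY5Y cells exposed 24 h at 37 °C to 0.1, 1, 5, 10 and 50 µM; viability read by MTT at 570 nm versus untreated cells. […] Means ± SD, n = 3.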
# SH-SY5Y [7] = experiment: Neuroprotective activity against oligomycin-A-induced oxidative injury in human SH-SY5Y cells assessed as increase in cell viability at 10 uM after 24 hrs by MTT assay; assay type: functional, cell-based; summary of the method: as §2
# Homo sapiens = species on record: Homo sapiens; experiment: Selectivity index, ratio of IC50 for human recombinant MAOA to IC50 for human recombinant MAOB
# SH-SY5Y [8] = experiment: Neuroprotective activity against oligomycin-A-induced oxidative injury in human SH-SY5Y cells assessed as increase in cell viability at 1 uM after 24 hrs by MTT assay; assay type: functional, cell-based; summary of the method: as §2
# SH-SY5Y [9] = experiment: Neuroprotective activity against rotenone-induced oxidative injury in human SH-SY5Y cells assessed as increase in cell viability at 10 uM after 24 hrs by MTT assay; assay type: functional, cell-based; summary of the method: as §2
# Acetylcholinesterase, sequence (O42275 whole entry): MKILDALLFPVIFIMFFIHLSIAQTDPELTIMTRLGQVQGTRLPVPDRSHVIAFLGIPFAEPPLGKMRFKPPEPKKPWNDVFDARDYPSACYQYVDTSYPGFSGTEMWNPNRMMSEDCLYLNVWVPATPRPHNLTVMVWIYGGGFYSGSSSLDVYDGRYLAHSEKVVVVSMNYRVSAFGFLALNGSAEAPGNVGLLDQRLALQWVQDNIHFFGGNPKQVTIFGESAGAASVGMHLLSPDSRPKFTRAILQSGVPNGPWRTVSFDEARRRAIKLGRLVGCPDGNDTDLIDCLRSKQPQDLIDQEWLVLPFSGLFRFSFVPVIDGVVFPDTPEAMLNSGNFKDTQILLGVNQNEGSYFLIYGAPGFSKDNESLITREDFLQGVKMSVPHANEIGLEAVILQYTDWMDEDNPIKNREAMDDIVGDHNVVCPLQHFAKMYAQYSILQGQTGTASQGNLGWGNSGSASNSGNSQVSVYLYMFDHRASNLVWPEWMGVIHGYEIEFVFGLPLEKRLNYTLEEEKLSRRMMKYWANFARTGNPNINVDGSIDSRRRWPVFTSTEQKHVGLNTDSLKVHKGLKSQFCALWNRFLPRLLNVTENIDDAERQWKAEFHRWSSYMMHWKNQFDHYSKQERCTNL
# Cholinesterase, sequence (P81908 whole entry): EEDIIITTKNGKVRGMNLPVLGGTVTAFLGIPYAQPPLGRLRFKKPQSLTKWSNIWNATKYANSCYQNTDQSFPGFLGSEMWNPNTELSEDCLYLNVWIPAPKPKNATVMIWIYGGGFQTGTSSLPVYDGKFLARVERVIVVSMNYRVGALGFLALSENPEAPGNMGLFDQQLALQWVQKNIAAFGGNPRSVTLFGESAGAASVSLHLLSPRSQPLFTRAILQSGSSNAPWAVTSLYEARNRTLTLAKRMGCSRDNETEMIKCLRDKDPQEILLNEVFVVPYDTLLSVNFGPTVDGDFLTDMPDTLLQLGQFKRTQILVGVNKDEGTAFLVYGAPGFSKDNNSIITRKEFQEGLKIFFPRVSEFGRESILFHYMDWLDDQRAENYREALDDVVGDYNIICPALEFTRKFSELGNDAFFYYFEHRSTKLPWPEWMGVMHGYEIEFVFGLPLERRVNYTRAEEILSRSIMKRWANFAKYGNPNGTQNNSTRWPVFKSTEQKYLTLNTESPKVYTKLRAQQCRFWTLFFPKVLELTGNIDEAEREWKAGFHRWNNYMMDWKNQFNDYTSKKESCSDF
# Cholinesterase (Equus caballus), sequence (P81908 whole entry): as above
Structure (SMILES),pIC50 [1],inhibition [2] [%],pIC50 [3],pIC50 (Acetylcholinesterase),pIC50 (Cholinesterase),Activity (SH-SY5Y [4]),Activity (SH-SY5Y [5]),pIC50 (SH-SY5Y [6]),Activity (SH-SY5Y [7]),Ratio IC50 (Homo sapiens),Activity (SH-SY5Y [8]),Activity (SH-SY5Y [9])
Cc1c(C)c2ccc(OCC3CCN(Cc4ccc(C#N)cc4)CC3)cc2oc1=O,6.26,27,5.00,5.74,,,,,,,,
Cc1c(C)c2ccc(OCC3CCCN(Cc4ccc(F)cc4)C3)cc2oc1=O (racemic),6.79,,5.95,5.84,5.43,Active,Active,,,,,
Cc1c(C)c2ccc(OCC3CCCN(Cc4ccc(Cl)cc4)C3)cc2oc1=O (racemic),7.30,,6.09,5.54,5.23,,,,,,,
Cc1c(C)c2ccc(OCC3CCCN(Cc4cccc(Cl)c4)C3)cc2oc1=O (racemic),7.44,,6.01,5.93,5.33,,Active,4.89,inactive,,,
Cc1c(C)c2ccc(OCC3CCCN(Cc4ccc(C#N)cc4)C3)cc2oc1=O (racemic),7.47,36,5.35,5.55,,,,,,133,,
Cc1c(C)c2ccc(OCC3CCCN(Cc4ccc(S(C)(=O)=O)cc4)C3)cc2oc1=O (racemic),6.95,10,6.68,6.07,,,,,,,,
COc1ccc(CN2CCCC(COc3ccc4c(C)c(C)c(=O)oc4c3)C2)cc1OC (racemic),7.05,,5.76,5.66,5.22,,,5.00,inactive,,inactive,
Cc1c(C)c2ccc(OCC3CCCN(Cc4cccc(Br)c4)C3)cc2oc1=O (racemic),,30,,,,Active,Active,,Active,,Active,Active
Cc1c(C)c2ccc(OCC3CCCN(Cc4ccccc4)C3)cc2oc1=O (racemic),,,,,,Active,Active,,Active,,Active,Active
"Cc1c(C)c2ccc(OCC3CCCN(Cc4cccc(Br)c4)C3)cc2oc1=O (single isomer, unassigned; (+)) [listing 1 of 2 here]",7.59,,6.27,5.49,,,,,,,,
"Cc1c(C)c2ccc(OCC3CCCN(Cc4cccc(Br)c4)C3)cc2oc1=O (single isomer, unassigned; (+)) [listing 2 of 2 here]",,36,,,,,,,,21,,
"Cc1c(C)c2ccc(OCC3CCCN(Cc4cccc(Br)c4)C3)cc2oc1=O (single isomer, unassigned; (-)) [listing 1 of 2 here]",6.71,,5.95,5.76,,,,,,,,
"Cc1c(C)c2ccc(OCC3CCCN(Cc4ccccc4)C3)cc2oc1=O (single isomer, unassigned; (-))",,,5.64,6.11,5.09,,,,,,,
"Cc1c(C)c2ccc(OCC3CCCN(Cc4cccc(Br)c4)C3)cc2oc1=O (single isomer, unassigned; (-)) [listing 2 of 2 here]",,26,,,,,,,,,,
Cc1c(C)c2ccc(OCC3CCCN(Cc4ccccc4)C3)cc2oc1=O (stereo in doubt; (+)-5b),,,5.42,5.74,5.54,,,,,,,
